{"source": "ChEMBL document CHEMBL5715959", "about": "“Inhibition of histone methyltransferase EZH2 in Schistosoma mansoni in vitro by GSK343 reduces egg laying and decreases the expression of genes implicated in DNA replication and noncoding RNA metabolism” (2018)", "key": {"Schistosoma mansoni [1]": {"test_system": "Schistosoma mansoni", "experiment": "Antischistosomal activity against adult Schistosoma mansoni assessed as decreased motility at 20 uM incubated for 48 hrs by inverted microscope analysis relative to control", "type": "functional", "design": "scale not given: the % may be the effect or the level left", "how_it_was_run": "(§1)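 Paired adult worms were cultured in RPMI/10% FBS with antibiotics at 37°C, 5% CO2, with GSK343 or 0.1% DMSO. They were viewed by inverted microscope at 3, 6, 12, 24 and 48 h. Motility was scored on a 0–3 scale (3 full movement, 1.5 partial or immobile but alive, 0 dead); death meant no movement over more than 2 min. Pairing was recorded. Three experiments, each with 10 pairs; mean ± SD.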"}, "Schistosoma mansoni [2]": {"test_system": "Schistosoma mansoni", "experiment": "Antischistosomal activity against adult Schistosoma mansoni assessed as decreased motility incubated for 24 hrs by inverted microscope analysis relative to control", "type": "functional", "design": "scale not given: the % may be the effect or the level left", "how_it_was_run": "as §1"}, "Schistosoma mansoni [3]": {"test_system": "Schistosoma mansoni", "experiment": "Antischistosomal activity against adult Schistosoma mansoni assessed as dead worms at 50 uM incubated for 48 hrs by inverted microscope analysis", "type": "functional, organism-based", "how_it_was_run": "as §1"}, "Schistosoma mansoni [4]": {"test_system": "Schistosoma mansoni", "experiment": "Antischistosomal activity against adult Schistosoma mansoni assessed as drastic reduction in pairing of couples at 50 uM incubated for 3 hrs by inverted microscope analysis relative to control", "type": "functional", "design": "scale not given: the % may be the effect or the level left", "how_it_was_run": "as §1"}, "Schistosoma mansoni [5]": {"test_system": "Schistosoma mansoni", "experiment": "Cytotoxicity against adult Schistosoma mansoni assessed as reduction in ATP quantification at 20 uM incubated for 48 hrs by CellTiter-Glo Luminescent assay relative to control", "type": "functional", "design": "scale not given: the % may be the effect or the level left", "how_it_was_run": "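Worm pairs in supplemented RPMI (10% FBS, 37°C, 5% CO2) exposed 48 h to compound or 0.1% DMSO. ATP measured by luminescence in freshly lysed worms and expressed as % of vehicle signal; three replicate experiments, 10 pairs each, mean ± SD.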"}, "Schistosoma mansoni [6]": {"test_system": "Schistosoma mansoni", "experiment": "Antischistosomal activity against adult female Schistosoma mansoni assessed as damaged tegument with extensive sloughing at 20 uM incubated for 24 to 48 hrs by scanning electron microscopy analysis", "type": "functional, organism-based", "details": "time 24-48 hrs", "how_it_was_run": "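Adult couples were taken by perfusion into supplemented RPMI, one couple per well, and adapted 2 h at 37°C, 5% CO2. They were exposed to 20 μM GSK343 or 0.1% DMSO for 24 and 48 h. Fixation used modified Karnovsky with osmium post-fix, followed by ethanol dehydration, critical-point drying, gold sputtering and scanning electron microscopy of tegument surfaces.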"}, "Schistosoma mansoni [7]": {"test_system": "Schistosoma mansoni", "experiment": "Cytotoxicity against juvenile Schistosoma mansoni assessed as decrease in viability at 10 to 20 uM incubated for 48 hrs by CellTiter-Glo Luminescent assay relative to control", "type": "functional", "details": "dose 10-20 µM", "how_it_was_run": "(§2)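 Perfused juvenile worms cultured in supplemented RPMI (10% FBS, 37°C, 5% CO2), exposed 24 or 48 h to compound or 0.1% DMSO. Total parasite ATP read by luminescence, given as % of vehicle; three replicate experiments of 10 juveniles each, mean ± SD.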"}, "Schistosoma mansoni [8]": {"test_system": "Schistosoma mansoni", "experiment": "Cytotoxicity against juvenile Schistosoma mansoni assessed as decrease in viability at 50 uM incubated for 48 hrs by CellTiter-Glo Luminescent assay relative to control", "type": "functional", "how_it_was_run": "as §2"}, "Schistosoma mansoni [9]": {"test_system": "Schistosoma mansoni", "experiment": "Antischistosomal activity against Schistosoma mansoni assessed as deterioration of tegument with blisters at 20 uM incubated for 24 hrs by scanning electron microscopy analysis", "type": "functional, organism-based", "how_it_was_run": "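Newly transformed schistosomula were held 16 h in M169 with 2% FBS, serotonin, hypoxanthine, hydrocortisone, triiodothyronine and antibiotics at 37°C, 5% CO2, at 2,000 per well. They were then exposed to 20 μM GSK343 or 0.1% DMSO for 24 and 48 h. Fixation was modified Karnovsky (pH 7.4) with 1% osmium post-fix, then ethanol dehydration, critical-point drying, gold coating and SEM. Lengths came from three experiments, each with 20 schistosomula.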"}, "Schistosoma mansoni [10]": {"test_system": "Schistosoma mansoni", "experiment": "Antischistosomal activity against Schistosoma mansoni assessed as schistosomula living cells at 10 to 50 uM incubated for 24 to 72 hrs by fluorescein diacetate staining based fluorescence microscope analysis", "type": "functional, organism-based", "details": "dose 10-50 µM, time 24-72 hrs", "how_it_was_run": "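Schistosomula were cultured in supplemented M169 with 10–50 μM GSK343 or 0.1% DMSO for 24, 48 and 72 h. A fresh well set was used per time point, with 2 μg/mL propidium iodide (dead) plus 0.5 μg/mL fluorescein diacetate (live) added. Parasites were read immediately by light and fluorescence microscopy; percent viable was computed against total parasites. About 3600 schistosomula per condition over four biological replicates; 70% ethanol served as positive control.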"}, "Schistosoma mansoni [11]": {"test_system": "Schistosoma mansoni", "experiment": "Antischistosomal activity against Schistosoma mansoni assessed as decreased H3K27me3 level in schistosomula at 20 uM incubated for 48 hrs by Western blotting analysis", "type": "functional, organism-based", "how_it_was_run": "(§3)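 About 10,000 schistosomula were treated 48 h with 20 μM GSK343 or vehicle, then sonicated in Triton X-100 lysis buffer with PMSF and protease inhibitors. Supernatant nuclear extract (BCA-quantified, 10 μg) was run on 15% SDS-PAGE and blotted to nitrocellulose. Blots were probed with mark-specific monoclonal antibodies, then IRDye secondaries; infrared imaging was used and signals were normalized to total H3. t-test.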"}, "Schistosoma mansoni [12]": {"test_system": "Schistosoma mansoni", "experiment": "Antischistosomal activity against Schistosoma mansoni assessed as increased H3K9ac level in schistosomula at 20 uM incubated for 48 hrs by Western blotting analysis", "type": "functional, organism-based", "how_it_was_run": "as §3"}, "Schistosoma mansoni [13]": {"test_system": "Schistosoma mansoni", "experiment": "Antischistosomal activity against Schistosoma mansoni assessed as increased H3K27ac level in schistosomula at 20 uM incubated for 48 hrs by Western blotting analysis", "type": "functional, organism-based", "how_it_was_run": "as §3"}, "Schistosoma mansoni [14]": {"test_system": "Schistosoma mansoni", "experiment": "Antischistosomal activity against adult Schistosoma mansoni assessed as increased H3K4me3 level at 20 uM incubated for 48 hrs by Western blotting analysis", "type": "functional, organism-based", "how_it_was_run": "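Fifty adult worm pairs were treated 48 h with 20 μM GSK343 or vehicle in supplemented RPMI/10% FBS, then lysed in Triton buffer. Nuclear pellets were acid-extracted overnight in 0.25 M HCl at 4°C and histones were TCA-concentrated. 10 μg went on 15% SDS-PAGE and nitrocellulose, probed with anti-H3K27me3, K9ac, K27ac or K4me3, then IRDye secondaries; infrared densitometry was normalized to anti-H3. Three biological replicates; t-test.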"}, "Schistosoma mansoni [15]": {"test_system": "Schistosoma mansoni", "experiment": "Antischistosomal activity against female Schistosoma mansoni assessed as down-regulated p48 mRNA level at 20 uM incubated for 48 hrs by RT-qPCR analysis", "type": "functional, organism-based"}, "Schistosoma mansoni [16]": {"test_system": "Schistosoma mansoni", "experiment": "Antischistosomal activity against female Schistosoma mansoni assessed as down-regulated Tyrosinase 2 mRNA level at 20 uM incubated for 48 hrs by RT-qPCR analysis", "type": "functional, organism-based", "how_it_was_run": "(§4)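 Schistosomula (supplemented M169) or adult worms (supplemented RPMI) were treated 48 h with 20 μM GSK343 or 0.1% DMSO at 37°C, 5% CO2. qPCR normalizer genes were chosen from RNA-seq data as those with TPM >1 and a treated/control ratio of 0.9–1.1 that were not differentially expressed. Relative expression was calculated by comparative Ct; significance by t-test.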"}, "Schistosoma mansoni [17]": {"test_system": "Schistosoma mansoni", "experiment": "Antischistosomal activity against female Schistosoma mansoni assessed as down-regulated nanos mRNA level at 20 uM incubated for 48 hrs by RT-qPCR analysis", "type": "functional, organism-based", "how_it_was_run": "as §4"}, "Schistosoma mansoni [18]": {"test_system": "Schistosoma mansoni", "experiment": "Antischistosomal activity against Schistosoma mansoni assessed as down-regulated LDL receptor mRNA level in schistosomula at 20 uM incubated for 48 hrs by RT-qPCR analysis", "type": "functional, organism-based", "how_it_was_run": "as §4"}, "Schistosoma mansoni [19]": {"test_system": "Schistosoma mansoni", "experiment": "Antischistosomal activity against Schistosoma mansoni assessed as down-regulated FA binding protein mRNA level in schistosomula at 20 uM incubated for 48 hrs by RT-qPCR analysis", "type": "functional, organism-based", "how_it_was_run": "as §4"}}, "note": "Active and inactive are the calls of the source. No cut-off for these calls is given here.", "data": [{"compound": "CCCc1cc(C)[nH]c(=O)c1CNC(=O)c1cc(-c2ccnc(N3CCN(C)CC3)c2)cc2c1cnn2C(C)C", "values": [{"measurement": "Activity", "setting": "Schistosoma mansoni [1]", "value": "~40", "unit": "%"}, {"measurement": "Activity", "setting": "Schistosoma mansoni [2]", "value": 50, "unit": "%"}, {"measurement": "Activity", "setting": "Schistosoma mansoni [3]", "value": "Active"}, {"measurement": "Activity", "setting": "Schistosoma mansoni [4]", "value": "~0", "unit": "%"}, {"measurement": "Activity", "setting": "Schistosoma mansoni [5]", "value": 50, "unit": "%"}, {"measurement": "Activity", "setting": "Schistosoma mansoni [6]", "value": "Active"}, {"measurement": "Activity", "setting": "Schistosoma mansoni [7]", "value": 20, "unit": "%"}, {"measurement": "Activity", "setting": "Schistosoma mansoni [8]", "value": 70, "unit": "%"}, {"measurement": "Activity", "setting": "Schistosoma mansoni [9]", "value": "Active"}, {"measurement": "Activity", "setting": "Schistosoma mansoni [10]", "value": "Active"}, {"measurement": "Activity", "setting": "Schistosoma mansoni [11]", "value": "Active"}, {"measurement": "Activity", "setting": "Schistosoma mansoni [12]", "value": "Active"}, {"measurement": "Activity", "setting": "Schistosoma mansoni [13]", "value": "Active"}, {"measurement": "Activity", "setting": "Schistosoma mansoni [14]", "value": "Active"}, {"measurement": "Activity", "setting": "Schistosoma mansoni [15]", "value": "Active"}, {"measurement": "Activity", "setting": "Schistosoma mansoni [16]", "value": "Active"}, {"measurement": "Activity", "setting": "Schistosoma mansoni [17]", "value": "Active"}, {"measurement": "Activity", "setting": "Schistosoma mansoni [18]", "value": "Active"}, {"measurement": "Activity", "setting": "Schistosoma mansoni [19]", "value": "Active"}]}]}
